Source: ChEMBL document CHEMBL1777748 (Bioorg Med Chem Lett, 2011)
Active and inactive are the calls of the source. The rule behind the calls is not given here.

How the values were obtained:
[1] = biological target: T1, Prostaglandin D2 receptor 2 (Homo sapiens, UniProt Q9Y5Y4); experiment: Displacement of [3H]-PGD2 from CRTh2 receptor by scintillation proximity assay
T1 sequence (Q9Y5Y4 whole entry): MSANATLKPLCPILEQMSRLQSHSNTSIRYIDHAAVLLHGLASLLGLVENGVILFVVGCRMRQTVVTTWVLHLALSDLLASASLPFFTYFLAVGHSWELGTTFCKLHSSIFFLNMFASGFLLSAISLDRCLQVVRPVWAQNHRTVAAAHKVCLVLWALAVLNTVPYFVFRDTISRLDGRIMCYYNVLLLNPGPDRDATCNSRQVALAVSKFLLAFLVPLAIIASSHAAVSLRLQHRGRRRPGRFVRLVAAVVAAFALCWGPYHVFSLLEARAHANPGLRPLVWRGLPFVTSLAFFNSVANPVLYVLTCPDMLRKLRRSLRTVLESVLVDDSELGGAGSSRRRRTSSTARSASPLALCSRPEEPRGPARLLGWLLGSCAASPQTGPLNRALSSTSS

[2] = Intrinsic clearance in rat hepatocytes assessed per 1 x 10^6 cells
[3] = Intrinsic clearance in human liver microsomes
[4] = biological target: T1, Prostaglandin D2 receptor 2; experiment: Antagonist activity at human CRTh2 receptor expressed in HEK cells assessed as inhibition of PGD2-induced calcium flux; type: functional, cell-based, HEK293
In short: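 PGD2-driven Ca2+ flux in HEK cells transfected with human CRTh2, read as antagonism of the response.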

[5] = biological target: T2, Prostaglandin D2 receptor 2 (Homo sapiens) (UniProt Q9Y5Y4); experiment: Partial agonist activity at human CRTh2 receptor expressed in HEK cells assessed as stimulation of calcium flux; type: functional, cell-based; details: HEK293
T2 sequence (whole entry): T1 sequence (Q9Y5Y4 whole entry)

[6] = biological target: T2, Prostaglandin D2 receptor 2 (Homo sapiens); details: HEK293, 10 uM
[7] = biological target: T1, Prostaglandin D2 receptor 2; experiment: Antagonist activity at human CRTh2 receptor expressed in CHO cells assessed as inhibition of PGD2-induced calcium flux in presence of 1% bovine serum albumin; type: functional, cell-based
[8] = Half life in iv dosed rat; details: in vivo
[9] = Oral bioavailability in rat; type: ADME, organism-based; details: in vivo
[10] = Lipophilicity, log D of the compound at pH 7.4; details: buffer
Cytochrome P450 1A2 = biological target: T3, Cytochrome P450 1A2 (Homo sapiens, UniProt P05177); experiment: Inhibition of CYP1A2; type: ADME
T3 sequence (P05177 whole entry): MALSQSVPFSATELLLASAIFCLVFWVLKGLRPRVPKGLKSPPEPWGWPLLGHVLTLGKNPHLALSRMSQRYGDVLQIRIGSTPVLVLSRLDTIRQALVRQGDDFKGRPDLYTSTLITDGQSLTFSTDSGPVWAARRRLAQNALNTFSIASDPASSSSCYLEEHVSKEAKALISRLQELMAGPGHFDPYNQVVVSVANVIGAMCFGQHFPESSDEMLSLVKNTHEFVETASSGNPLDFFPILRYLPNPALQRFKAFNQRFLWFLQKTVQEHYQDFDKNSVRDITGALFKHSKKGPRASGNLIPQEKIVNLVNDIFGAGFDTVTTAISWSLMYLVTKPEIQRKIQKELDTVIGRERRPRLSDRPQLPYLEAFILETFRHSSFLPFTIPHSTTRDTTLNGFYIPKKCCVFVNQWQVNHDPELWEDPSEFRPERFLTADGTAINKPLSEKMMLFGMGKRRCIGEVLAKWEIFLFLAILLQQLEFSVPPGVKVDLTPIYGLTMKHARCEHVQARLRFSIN

Cytochrome P450 3A4 = Cytochrome P450 3A4 (Homo sapiens, UniProt P08684); experiment: Inhibition of CYP3A4; type: ADME
Chain of Cytochrome P450 3A4 (P08684 whole entry): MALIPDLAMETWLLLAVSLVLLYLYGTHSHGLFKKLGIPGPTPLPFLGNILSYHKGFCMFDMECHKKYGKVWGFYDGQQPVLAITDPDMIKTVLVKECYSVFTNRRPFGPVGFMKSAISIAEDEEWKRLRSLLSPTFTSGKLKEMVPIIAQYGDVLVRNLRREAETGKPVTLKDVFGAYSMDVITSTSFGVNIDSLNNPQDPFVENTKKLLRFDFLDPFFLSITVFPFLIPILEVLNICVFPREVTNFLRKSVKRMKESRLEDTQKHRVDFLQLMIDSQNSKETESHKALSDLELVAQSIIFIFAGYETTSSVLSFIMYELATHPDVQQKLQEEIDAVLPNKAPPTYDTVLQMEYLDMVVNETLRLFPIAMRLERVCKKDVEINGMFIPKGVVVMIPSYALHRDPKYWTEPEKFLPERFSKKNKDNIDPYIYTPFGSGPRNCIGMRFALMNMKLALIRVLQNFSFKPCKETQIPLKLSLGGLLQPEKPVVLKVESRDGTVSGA

Cytochrome P450 2C9 = Cytochrome P450 2C9 (Homo sapiens, UniProt P11712); experiment: Inhibition of CYP2C9; type: ADME
Chain of Cytochrome P450 2C9 (P11712 whole entry): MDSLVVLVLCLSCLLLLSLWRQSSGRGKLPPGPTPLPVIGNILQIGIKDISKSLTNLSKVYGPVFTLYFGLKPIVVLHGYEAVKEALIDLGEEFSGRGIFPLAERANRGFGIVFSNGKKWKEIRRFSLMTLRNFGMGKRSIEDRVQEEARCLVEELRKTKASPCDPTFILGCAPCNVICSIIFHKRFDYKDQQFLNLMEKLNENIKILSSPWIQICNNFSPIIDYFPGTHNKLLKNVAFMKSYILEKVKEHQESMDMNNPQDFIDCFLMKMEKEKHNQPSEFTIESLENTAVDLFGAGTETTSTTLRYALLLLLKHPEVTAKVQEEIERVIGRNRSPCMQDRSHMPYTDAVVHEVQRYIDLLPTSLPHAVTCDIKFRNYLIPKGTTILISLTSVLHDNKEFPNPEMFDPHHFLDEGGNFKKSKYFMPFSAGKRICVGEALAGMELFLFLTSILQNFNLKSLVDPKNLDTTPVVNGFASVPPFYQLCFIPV

Cytochrome P450 2C19 = Cytochrome P450 2C19 (Homo sapiens, UniProt P33261); experiment: Inhibition of CYP2C19; type: ADME
Chain of Cytochrome P450 2C19 (P33261 whole entry): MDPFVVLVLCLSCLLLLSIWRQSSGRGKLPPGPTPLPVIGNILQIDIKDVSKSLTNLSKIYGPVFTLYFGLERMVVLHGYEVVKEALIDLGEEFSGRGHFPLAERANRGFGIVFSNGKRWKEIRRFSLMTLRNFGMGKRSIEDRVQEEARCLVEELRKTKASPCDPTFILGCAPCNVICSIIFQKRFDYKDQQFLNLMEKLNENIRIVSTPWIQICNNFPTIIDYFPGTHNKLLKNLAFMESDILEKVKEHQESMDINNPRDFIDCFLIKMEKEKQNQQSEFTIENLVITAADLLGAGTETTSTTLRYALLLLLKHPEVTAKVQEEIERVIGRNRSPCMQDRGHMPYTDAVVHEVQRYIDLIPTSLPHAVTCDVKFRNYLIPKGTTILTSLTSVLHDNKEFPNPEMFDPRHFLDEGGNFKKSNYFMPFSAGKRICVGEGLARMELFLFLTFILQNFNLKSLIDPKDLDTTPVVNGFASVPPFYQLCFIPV

Cytochrome P450 2D6 = Cytochrome P450 2D6 (Homo sapiens, UniProt P10635); experiment: Inhibition of CYP2D6; type: ADME
Chain of Cytochrome P450 2D6 (P10635 whole entry): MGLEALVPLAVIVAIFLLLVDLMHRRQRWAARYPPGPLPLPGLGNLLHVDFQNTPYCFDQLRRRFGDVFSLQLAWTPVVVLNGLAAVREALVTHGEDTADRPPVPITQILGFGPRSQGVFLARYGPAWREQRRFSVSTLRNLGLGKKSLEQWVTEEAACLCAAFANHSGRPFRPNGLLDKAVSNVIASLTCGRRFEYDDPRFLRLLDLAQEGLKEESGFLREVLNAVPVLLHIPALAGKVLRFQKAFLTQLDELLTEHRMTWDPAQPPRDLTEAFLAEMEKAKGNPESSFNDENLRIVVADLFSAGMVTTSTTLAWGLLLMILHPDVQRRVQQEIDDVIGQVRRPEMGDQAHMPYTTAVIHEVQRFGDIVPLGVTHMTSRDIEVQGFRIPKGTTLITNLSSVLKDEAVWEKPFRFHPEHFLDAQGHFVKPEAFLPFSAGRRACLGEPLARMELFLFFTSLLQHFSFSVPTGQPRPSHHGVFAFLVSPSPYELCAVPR

[11] = biological target: T4, Prostaglandin D2 receptor 2 (Mus musculus, UniProt Q9Z2J6); experiment: Binding affinity to mouse CRTh2 receptor
T4 sequence (Q9Z2J6 whole entry): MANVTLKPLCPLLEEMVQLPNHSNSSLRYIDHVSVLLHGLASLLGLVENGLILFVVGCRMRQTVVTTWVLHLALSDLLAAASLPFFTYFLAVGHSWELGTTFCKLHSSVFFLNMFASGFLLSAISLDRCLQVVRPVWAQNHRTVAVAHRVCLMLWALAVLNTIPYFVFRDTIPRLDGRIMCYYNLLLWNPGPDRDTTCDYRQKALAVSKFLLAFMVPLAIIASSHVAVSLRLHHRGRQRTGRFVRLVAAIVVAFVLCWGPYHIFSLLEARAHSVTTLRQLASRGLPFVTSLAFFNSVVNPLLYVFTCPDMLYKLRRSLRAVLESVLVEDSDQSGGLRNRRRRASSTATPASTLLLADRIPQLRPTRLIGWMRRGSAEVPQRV

[12] = biological target: T5, Prostaglandin D2 receptor 2 (Rattus norvegicus, UniProt Q6XKD3); experiment: Binding affinity to rat CRTh2 receptor
T5 sequence (Q6XKD3 whole entry): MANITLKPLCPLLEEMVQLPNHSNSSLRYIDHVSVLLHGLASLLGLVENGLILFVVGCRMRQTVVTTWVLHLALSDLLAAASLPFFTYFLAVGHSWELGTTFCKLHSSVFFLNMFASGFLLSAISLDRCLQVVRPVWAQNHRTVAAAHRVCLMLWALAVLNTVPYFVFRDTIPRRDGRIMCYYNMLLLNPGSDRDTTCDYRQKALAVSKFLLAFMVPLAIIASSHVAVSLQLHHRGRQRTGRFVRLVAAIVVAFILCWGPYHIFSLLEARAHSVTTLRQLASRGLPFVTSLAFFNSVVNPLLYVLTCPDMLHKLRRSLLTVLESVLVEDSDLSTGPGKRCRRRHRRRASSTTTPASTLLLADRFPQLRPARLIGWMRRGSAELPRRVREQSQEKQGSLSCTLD

[13] = biological target: T6, Chemoattractant receptor-homologous molecule expressed on Th2 cells (Cavia porcellus, UniProt Q56D28); experiment: Binding affinity to guinea pig CRTh2 receptor
T6 sequence (Q56D28 whole entry): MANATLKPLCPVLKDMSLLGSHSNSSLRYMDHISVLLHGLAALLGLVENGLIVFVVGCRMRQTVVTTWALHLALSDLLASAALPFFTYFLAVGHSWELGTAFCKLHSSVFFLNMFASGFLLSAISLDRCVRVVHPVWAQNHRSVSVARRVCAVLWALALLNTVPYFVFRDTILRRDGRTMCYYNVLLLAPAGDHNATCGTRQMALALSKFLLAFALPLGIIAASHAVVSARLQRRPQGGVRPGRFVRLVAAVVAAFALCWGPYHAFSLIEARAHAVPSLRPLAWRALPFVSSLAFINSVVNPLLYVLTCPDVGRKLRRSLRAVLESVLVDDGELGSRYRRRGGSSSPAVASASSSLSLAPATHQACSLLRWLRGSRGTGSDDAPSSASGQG

[14] = Oral bioavailability in dog; type: ADME, organism-based, Canis lupus familiaris; details: in vivo
Mus musculus = species: Mus musculus; experiment: Protection against 11 days tobacco smoke-induced mucosal damage in mouse lung assessed as inhibition of inflammatory cells accumulation; type: functional, organism-based
[15] = Fraction unbound in human plasma; type: ADME, cell-free
[16] = Fraction unbound in rat plasma; type: ADME, cell-free
[17] = Fraction unbound in dog plasma; type: ADME, cell-free, Canis lupus familiaris
[18] = Fraction unbound in cynomolgus monkey plasma; type: ADME, cell-free, Macaca fascicularis
[19] = biological target: T2, Prostaglandin D2 receptor 2 (Homo sapiens); experiment: Displacement of [3H]-PGD2 from CRTh2 receptor at 10 uM by scintillation proximity assay
In short: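 Scintillation proximity binding with [3H]-PGD2 as radioligand; reported values are means of more than 2 measurements.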

[20] = Aqueous solubility of the compound in buffer at pH 7.4; type: physicochemical

| IC50 [1] | hepatocyte CLint [2] | microsomal CLint ([3]; liver microsomes) | SMILES | other results |
| --- | --- | --- | --- | --- |
| 316 nM | 7 µL/min/1e6 cells | < 3 µL/min/mg | O=C(O)COc1ccc(Br)cc1-c1ccccc1 | IC50 [4]: 158 nM |
| 541 nM | 6 µL/min/1e6 cells | < 3 µL/min/mg | CS(=O)(=O)c1ccc(OCC(=O)O)c(-c2ccccc2)c1 | Activity [5]: Active |
| 8910 nM | 64 µL/min/1e6 cells | < 3 µL/min/mg | Nc1ccc(OCC(=O)O)c(-c2ccccc2)c1 | inhibition [6]: 17% |
| 1.7 nM | 5 µL/min/1e6 cells | – | N#Cc1cccc(-c2cc(Cl)ccc2OCC(=O)O)c1 | microsomal CLint ([3]; microsomes): < 3 µL/min/mg; IC50 [7]: 10 nM; half-life [8]: 2.3 h; bioavailability [9]: 96% |
| 1.3 nM | 18 µL/min/1e6 cells | 9 µL/min/mg | CCN(CC)S(=O)(=O)c1ccc(-c2cc(C(F)(F)F)ccc2OCC(=O)O)cc1 | logD [10]: 0.7 |
| 355 nM | < 3 µL/min/1e6 cells | 6 µL/min/mg | N#Cc1ccc(OCC(=O)O)c(-c2ccccc2)c1 | IC50 [4]: 251 nM |
| 1780 nM | – | – | O=C(O)COc1ccc(-c2nccs2)cc1-c1ccccc1 | IC50 [4]: 501 nM |
| 0.9 nM | – | – | CCS(=O)(=O)c1ccc(-c2cc(C(F)(F)F)ccc2OCC(=O)O)c(C)c1 | IC50 [7]: 29 nM; bioavailability [9]: 42%; IC50 (Cytochrome P450 1A2): > 50000 nM; IC50 (Cytochrome P450 3A4): > 50000 nM; IC50 (Cytochrome P450 2C9): > 50000 nM; IC50 (Cytochrome P450 2C19): > 50000 nM; IC50 (Cytochrome P450 2D6): > 50000 nM; IC50 [11]: 1 nM; IC50 [12]: 1.3 nM; IC50 [13]: 63 nM; bioavailability [14]: 46%; Activity (Mus musculus): Active; fraction unbound [15]: 0.046; fraction unbound [16]: 0.056; fraction unbound [17]: 0.03; fraction unbound [18]: 0.026 |
| 251 nM | – | – | O=C(O)COc1ccc([N+](=O)[O-])cc1-c1ccccc1 | IC50 [4]: 178 nM |
| < 0.4 nM | < 3 µL/min/1e6 cells | < 3 µL/min/mg | N#Cc1cccc(-c2cc(C(F)(F)F)ccc2OCC(=O)O)c1 | logD [10]: 0.1 |
| 0.2 nM | < 3 µL/min/1e6 cells | – | Cc1ccc(C#N)cc1-c1cc(C(F)(F)F)ccc1OCC(=O)O | microsomal CLint ([3]; microsomes): < 3 µL/min/mg; logD [10]: 0.2 |
| 0.6 nM | < 3 µL/min/1e6 cells | < 3 µL/min/mg | CCS(=O)(=O)c1ccc(-c2cc(C(F)(F)F)ccc2O[C@H](C)C(=O)O)c(Cl)c1 | logD [10]: 0 |
| 50 nM | < 3 µL/min/1e6 cells | 11 µL/min/mg | O=C(O)COc1ccc(C(F)(F)F)cc1-c1ccc(Cl)cc1 | logD [10]: 0.9 |
| – | – | – | O=C(O)COc1ccccc1-c1ccccc1 | inhibition [19]: 41% |
| 36 nM | < 3 µL/min/1e6 cells | < 3 µL/min/mg | CS(=O)(=O)c1ccc(-c2cc(C(F)(F)F)ccc2OCC(=O)O)cc1 | Activity [5]: Active |
| 45 nM | 3 µL/min/1e6 cells | < 3 µL/min/mg | O=C(O)COc1ccc(C(F)(F)F)cc1-c1ccccc1 | solubility [20]: > 80 µM |
| 794 nM | < 3 µL/min/1e6 cells | 12 µL/min/mg | Cc1ccc(OCC(=O)O)c(-c2ccccc2)c1 | IC50 [4]: 708 nM |
